The results in this text go back to ChEMBL document CHEMBL1914408, “Synthesis and biological evaluation of hydroxylated 3-phenylcoumarins as antioxidants and antiproliferative agents” (Bioorg Med Chem Lett, 2011).

Experiment [1] concerns A549. Nature of the experiment: Antiproliferative activity against human A549 cells after 72 hrs by MTT assay. In kind it is functional, cell-based. The conditions noted are these: A549, 72 h. The gist of the method:
(§1)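 MTT proliferation assay in HL-60 and A549 cells; IC50 taken as concentration giving 50% inhibition of cell proliferation, reported as mean ± SD of three determinations.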
For orientation: Tetrazolium assays rely on reduction of a dye to a coloured formazan, in cell work by metabolically active cells.

The subject of experiment [2] is HL-60. Nature of the experiment: Antiproliferative activity against human HL60 cells after 48 hrs by MTT assay. The note with it: HL-60, 48 h. In kind it is functional, cell-based. In a few lines: as §1
Experiment [3] in a line: Antioxidant activity assessed as protection against […]-induced pBR322 DNA strand breakage at 20 uM after 1 hr using ethidium bromide staining by agarose gel electrophoresis analysis. In kind it is functional. The gist of the method: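 Supercoiled plasmid pBR322 DNA (100 ng/25 µl) incubated with 10 mM AAPH plus 20 µM test compound in 10 mM PBS, pH 7.4, 37 °C, 1 h; strand breakage (supercoiled vs open circular/linear forms) read by agarose gel electrophoresis. Controls: DNA alone (native) and DNA with AAPH.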

For experiment [4], the system named is A549. Nature of the experiment: Cell cycle arrest in human A549 cells assessed as accumulation at G2/M phase at 10 uM after 24 hrs using propidium iodide staining by flow cytometric analysis (reference value: 8.16 %). The format is functional.
Experiment [5] deals with A549. Description: Cell cycle arrest in human A549 cells assessed as accumulation at G0/G1 phase at 40 uM after 24 hrs using propidium iodide staining by flow cytometric analysis (reference value: 70.68 %). In kind it is functional. (In general: A flow cytometer gives signals particle by particle.)
The test system of experiment [6] is A549. Description: Cell cycle arrest in human A549 cells assessed as accumulation at S phase at 40 uM after 24 hrs using propidium iodide staining by flow cytometric analysis (reference value: 21.16 %). The format is functional.
Experiment [7] relates to A549. Nature of the experiment: Cell cycle arrest in human A549 cells assessed as accumulation at G0/G1 phase at 30 uM after 24 hrs using propidium iodide staining by flow cytometric analysis (reference value: 70.68 %). In kind it is functional.
For experiment [8], the system named is A549. Description: Cell cycle arrest in human A549 cells assessed as accumulation at G2/M phase at 40 uM after 24 hrs using propidium iodide staining by flow cytometric analysis (reference value: 8.16 %). In kind it is functional.
The test system of experiment [9] is A549. Description: Cell cycle arrest in human A549 cells assessed as accumulation at S phase at 20 uM after 24 hrs using propidium iodide staining by flow cytometric analysis (reference value: 21.16 %). In kind it is functional.
Experiment [10] has as its system A549. Nature of the experiment: Cell cycle arrest in human A549 cells assessed as accumulation at G2/M phase at 20 uM after 24 hrs using propidium iodide staining by flow cytometric analysis (reference value: 8.16 %). In kind it is functional.
Experiment [11] deals with A549. Nature of the experiment: Antiproliferative activity against human A549 cells after 72 hrs by MTT assay relative to resveratrol. In kind it is functional.
Experiment [12] has as its system A549. Description: Induction of apoptosis in human A549 cells assessed as changes in cell morphology after 24 hrs by Hoechst-33258/propodium iodide staining based fluorescence microscopy. In kind it is functional. The gist of the method:
(§2)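 A549 cells treated with culture medium or 5, 10 and 15 µM compound for 24 h, then nuclear-stained with Hoechst 33258/propidium iodide and viewed by fluorescence microscopy (200×). Living cells scored as smooth blue nuclei; early apoptotic cells as blue with bright specks of condensed chromatin. Representative of three separate experiments.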

The test system of experiment [13] is A549. Description: Cell cycle arrest in human A549 cells assessed as accumulation at S phase at 30 uM after 24 hrs using propidium iodide staining by flow cytometric analysis (reference value: 21.16 %). The format is functional.
The subject of experiment [14] is A549. Description: Induction of early apoptosis in human A549 cells assessed as reduction of living cells after 24 hrs by Hoechst-33258/propodium iodide staining based fluorescence microscopy. In kind it is functional, cell-based. In a few lines: as §2
In experiment [15] the test system is A549. Description: Cell cycle arrest in human A549 cells assessed as accumulation at S phase at 15 uM after 24 hrs using propidium iodide staining by flow cytometric analysis (reference value: 21.16 %). In kind it is functional.
The subject of experiment [16] is A549. Description: Cell cycle arrest in human A549 cells assessed as accumulation at G2/M phase at 15 uM after 24 hrs using propidium iodide staining by flow cytometric analysis (reference value: 8.16 %). In kind it is functional.
Experiment [17] relates to HL-60. Description: Antiproliferative activity against human HL60 cells after 48 hrs by MTT assay relative to resveratrol. In kind it is functional.
The test system of experiment [18] is A549. Description: Cell cycle arrest in human A549 cells assessed as accumulation at G0/G1 phase at 20 uM after 24 hrs using propidium iodide staining by flow cytometric analysis (reference value: 70.68 %). The format is functional.
The subject of experiment [19] is A549. Nature of the experiment: Cell cycle arrest in human A549 cells assessed as accumulation at G0/G1 phase at 15 uM after 24 hrs using propidium iodide staining by flow cytometric analysis (reference value: 70.68 %). In kind it is functional.
For experiment [20], the system named is A549. Nature of the experiment: Cell cycle arrest in human A549 cells assessed as accumulation at G0/G1 phase at 10 uM after 24 hrs using propidium iodide staining by flow cytometric analysis (reference value: 70.68 %). The format is functional.
For experiment [21], the system named is A549. Nature of the experiment: Cell cycle arrest in human A549 cells assessed as accumulation at G2/M phase at 30 uM after 24 hrs using propidium iodide staining by flow cytometric analysis (reference value: 8.16 %). In kind it is functional.
Experiment [22] has as its system A549. Nature of the experiment: Cell cycle arrest in human A549 cells assessed as accumulation at S phase at 10 uM after 24 hrs using propidium iodide staining by flow cytometric analysis (reference value: 21.16 %). The format is functional.
The subject of experiment [23] is A549. Nature of the experiment: Induction of apoptosis in human A549 cells assessed as condensed chromatin after 24 hrs by Hoechst-33258/propodium iodide staining based fluorescence microscopy. The format is functional, cell-based. The gist of the method:
as §2

Structures are written as SMILES. Active and inactive are the calls of the source. The calls are words filed in the database; no cut-off is given here. Some results are limits rather than exact numbers.

A word on the IC50: it is the concentration needed to halve the response being measured.

For the compound `O=c1oc2cc(O)ccc2cc1-c1ccc(O)c(O)c1`, the 50% inhibitory concentration (IC50) with A549 [1] came out at 85 µM; with HL-60 [2] it was 42.1 µM.
Consider `COc1cc(-c2cc3ccc(O)cc3oc2=O)ccc1O`, for which the IC50 in the experiment on A549 [1] was > 200 µM; in the experiment with HL-60 [2], 91.7 µM. Besides, in experiment [3], the outcome was Active.
In the case of `COc1cc2cc(-c3ccc(O)cc3)c(=O)oc2c(OC)c1O`, the 50% inhibitory concentration (IC50) came out at 45.8 µM with A549 [1] and 25.1 µM in the experiment on HL-60 [2]. Moreover, the result in experiment [3] was Active.
As to `O=c1oc2cc(O)c(O)cc2cc1-c1ccc(O)cc1`, the figures for the IC50 in the experiment on A549 [1] and in the experiment with HL-60 [2] were 42.5 µM and 25 µM, respectively. The result in experiment [3] was Active.
Taken in the same sequence, the figures for `O=c1oc2cc(O)c(O)cc2cc1-c1ccc(O)c(O)c1` were 48.8 µM, 22.1 µM and “Active”.
For `O=c1oc2ccccc2cc1-c1ccc(O)cc1`, the IC50 with A549 [1] and in the experiment with HL-60 [2] was > 200 µM throughout.
With `O=c1oc2cc(O)ccc2cc1-c1ccc(O)cc1`, the IC50 with A549 [1] and in the experiment with HL-60 [2] was > 200 µM throughout. Moreover, the result in experiment [3] was Active.
Turning to `O=c1oc2cc(O)ccc2cc1-c1cc(O)cc(O)c1`, the IC50 is > 200 µM with A549 [1] and 127 µM with HL-60 [2].
As for `Oc1ccc(/C=C/c2cc(O)cc(O)c2)cc1` [RESVERATROL], the 50% inhibitory concentration (IC50) in the experiment with A549 [1] stood at 120 µM.
Consider `COc1cc2cc(-c3cc(OC)c(OC)c(OC)c3)c(=O)oc2c(OC)c1O`, for which the IC50 with A549 [1] was > 200 µM; in the experiment on HL-60 [2], 72.2 µM. In addition, the result in [3] was Active.
The corresponding values for `O=c1oc2cc(O)c(O)cc2cc1-c1ccccc1` are 27 µM, 14 µM and “Active”.
The corresponding values for `COc1cc(-c2cc3cc(OC)c(O)cc3oc2=O)ccc1O` are 21.4 µM, 24.3 µM and “Active”.
Turning to `COc1cc2cc(-c3ccc(O)cc3)c(=O)oc2cc1O`, the Activity in the experiment on A549 [4] stood at 16.6%; with A549 [5], 7.11%; in the experiment on A549 [6], 8.86%; in the experiment on A549 [7], 9.62%; in the experiment on A549 [8], 84.03%; with A549 [9], 18.1%. For the same compound, the Activity is 70.08% in the experiment on A549 [10]; “Dose-dependent effect” in the experiment on A549 [12]; 9.43% in the experiment with A549 [13]; “Dose-dependent effect” with A549 [14]; 19.86% in the experiment on A549 [15]; 40.65% in the experiment on A549 [16]. The Activity with A549 [18] is 11.82%; in the experiment on A549 [19], 34.49%; in the experiment on A549 [20] it was 71.45%; in the experiment on A549 [21], 80.95%; with A549 [22], 11.95%; with A549 [23], “Dose-dependent effect”. The “fold change (FC)” value in the experiment on A549 [11] was 16; in the experiment with HL-60 [17], 7. The half-inhibitory concentration (IC50) with A549 [1] amounted to 7.5 µM; in the experiment on HL-60 [2] it was 5.2 µM. For the same compound, in experiment [3], the result was inactive.
On to `O=c1oc2cc(O)ccc2cc1-c1ccccc1`, for which the IC50 in the experiment with A549 [1] and with HL-60 [2] was > 200 µM throughout.
`COc1cc(-c2cc3cc(O)c(O)cc3oc2=O)ccc1O` yielded an IC50 with A549 [1] of 43.4 µM.
